ChEMBL document CHEMBL4422650, “Design and synthesis of biotinylated cardiac glycosides for probing Nur77 protein inducting pathway” (Bioorg Med Chem Lett, 2019)
Calls of active or inactive are those of the source. The calls are words filed in the database; no cut-off is given here.

How the values were obtained:
[1] = species on record: Homo sapiens; assay: Induction of Nur77 expression in human NIH-H460 cells AT 20 nM after 3 hrs by Western blot analysis; type: functional, cell-based
Outline: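 NIH-H460 cancer cells were exposed to probes at 20 nM for 3 h. Nur77 protein was detected by western blotting with an anti-Nur77 antibody. DMSO served as the blank, and the underivatized biotin linker hydrazides were the negative controls.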

[2] = Cytotoxicity against human NIH-H460 cells assessed as cell viability at 50 nM after 48 hrs by MTT assay relative to control
[3] = biological target: Streptavidin (Streptomyces avidinii) (UniProt P22629); assay: Binding affinity to Streptomyces avidinii streptavidin at 1 mM after 2 hrs by HABA dye-based UV-vis spectroscopic analysis
Streptavidin (Streptomyces avidinii), sequence (P22629 whole entry): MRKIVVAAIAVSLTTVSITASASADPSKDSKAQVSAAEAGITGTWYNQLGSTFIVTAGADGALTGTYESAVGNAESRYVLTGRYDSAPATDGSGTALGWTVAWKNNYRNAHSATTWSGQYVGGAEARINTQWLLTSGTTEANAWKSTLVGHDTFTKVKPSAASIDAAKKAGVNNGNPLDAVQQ

Structure (SMILES) | Activity [1] | viability at 48 h, 0.05 µM [2] [%] | Activity [3]
C[C@@H]1O[C@@H](O[C@H]2CC[C@]3(/C=N/NC(=O)CCCCCCCNC(=O)CCCC[C@@H]4SC[C@@H]5NC(=O)N[C@@H]54)[C@H]4C[C@@H](O)[C@]5(C)[C@@H](C6=CC(=O)OC6)CC[C@]5(O)[C@@H]4CC[C@]3(O)C2)[C@H](O)[C@H](O)[C@H]1O | Active | > 90 | 
C[C@@H]1O[C@@H](O[C@H]2CC[C@]3(/C=N/NC(=O)COCCOCCOCCNC(=O)CCCC[C@@H]4SC[C@@H]5NC(=O)N[C@@H]54)[C@H]4C[C@@H](O)[C@]5(C)[C@@H](C6=CC(=O)OC6)CC[C@]5(O)[C@@H]4CC[C@]3(O)C2)[C@H](O)[C@H](O)[C@H]1O | Active | > 90 | 
NNC(=O)CCCCCNC(=O)CCCC[C@@H]1SC[C@@H]2NC(=O)N[C@@H]21 |  | > 90 | 
C[C@H]1O[C@@H](O[C@H]2CC[C@]3(/C=N/NC(=O)CCCCCNC(=O)CCCC[C@@H]4SC[C@@H]5NC(=O)N[C@@H]54)[C@H]4C[C@@H](O)[C@]5(C)[C@@H](C6=CC(=O)OC6)CC[C@]5(O)[C@@H]4CC[C@]3(O)C2)[C@H](O)[C@H](O)[C@H]1O | Active | > 90 | 
C[C@@H]1O[C@@H](O[C@H]2CC[C@]3(C=O)[C@H]4C[C@@H](O)[C@]5(C)[C@@H](C6=CC(=O)OC6)CC[C@]5(O)[C@@H]4CC[C@]3(O)C2)[C@H](O)[C@H](O)[C@H]1O | Active |  | 
C[C@@H]1O[C@@H](O[C@H]2CC[C@]3(/C=N/NC(=O)CCCNC(=O)CCCC[C@@H]4SC[C@@H]5NC(=O)N[C@@H]54)[C@H]4C[C@@H](O)[C@]5(C)[C@@H](C6=CC(=O)OC6)CC[C@]5(O)[C@@H]4CC[C@]3(O)C2)[C@H](O)[C@H](O)[C@H]1O | Active | > 90 | 
C[C@H]1O[C@@H](O[C@H]2CC[C@]3(/C=N/NC(=O)CCCNC(=O)CCCC[C@@H]4SC[C@@H]5NC(=O)N[C@@H]54)[C@H]4C[C@@H](O)[C@]5(C)[C@@H](C6=CC(=O)OC6)CC[C@]5(O)[C@@H]4CC[C@]3(O)C2)[C@H](O)[C@H](O)[C@H]1O | Active | > 90 | 
C[C@H]1O[C@@H](O[C@H]2CC[C@]3(/C=N/NC(=O)COCCNC(=O)CCCC[C@@H]4SC[C@@H]5NC(=O)N[C@@H]54)[C@H]4C[C@@H](O)[C@]5(C)[C@@H](C6=CC(=O)OC6)CC[C@]5(O)[C@@H]4CC[C@]3(O)C2)[C@H](O)[C@H](O)[C@H]1O | Active | > 90 | 
C[C@@H]1O[C@@H](O[C@H]2CC[C@]3(/C=N/NC(=O)COCCOCCNC(=O)CCCC[C@@H]4SC[C@@H]5NC(=O)N[C@@H]54)[C@H]4C[C@@H](O)[C@]5(C)[C@@H](C6=CC(=O)OC6)CC[C@]5(O)[C@@H]4CC[C@]3(O)C2)[C@H](O)[C@H](O)[C@H]1O | Active | > 90 | 
C[C@H]1O[C@@H](O[C@H]2CC[C@]3(/C=N/NC(=O)CNC(=O)CCCC[C@@H]4SC[C@@H]5NC(=O)N[C@@H]54)[C@H]4C[C@@H](O)[C@]5(C)[C@@H](C6=CC(=O)OC6)CC[C@]5(O)[C@@H]4CC[C@]3(O)C2)[C@H](O)[C@H](O)[C@H]1O | Active | > 90 | 
C[C@@H]1O[C@@H](O[C@H]2CC[C@]3(/C=N/NC(=O)CNC(=O)CCCC[C@@H]4SC[C@@H]5NC(=O)N[C@@H]54)[C@H]4C[C@@H](O)[C@]5(C)[C@@H](C6=CC(=O)OC6)CC[C@]5(O)[C@@H]4CC[C@]3(O)C2)[C@H](O)[C@H](O)[C@H]1O | Active | > 90 | 
C[C@H]1O[C@@H](O[C@H]2CC[C@]3(/C=N/NC(=O)COCCOCCOCCNC(=O)CCCC[C@@H]4SC[C@@H]5NC(=O)N[C@@H]54)[C@H]4C[C@@H](O)[C@]5(C)[C@@H](C6=CC(=O)OC6)CC[C@]5(O)[C@@H]4CC[C@]3(O)C2)[C@H](O)[C@H](O)[C@H]1O | Active | > 90 | 
C[C@H]1O[C@@H](O[C@H]2CC[C@]3(C=O)[C@H]4C[C@@H](O)[C@]5(C)[C@@H](C6=CC(=O)OC6)CC[C@]5(O)[C@@H]4CC[C@]3(O)C2)[C@H](O)[C@H](O)[C@H]1O | Active |  | 
C[C@@H]1O[C@@H](O[C@H]2CC[C@]3(/C=N/NC(=O)CCCC[C@@H]4SC[C@@H]5NC(=O)N[C@@H]54)[C@H]4C[C@@H](O)[C@]5(C)[C@@H](C6=CC(=O)OC6)CC[C@]5(O)[C@@H]4CC[C@]3(O)C2)[C@H](O)[C@H](O)[C@H]1O | Active | > 90 | 
C[C@H]1O[C@@H](O[C@H]2CC[C@]3(/C=N/NC(=O)COCCOCCNC(=O)CCCC[C@@H]4SC[C@@H]5NC(=O)N[C@@H]54)[C@H]4C[C@@H](O)[C@]5(C)[C@@H](C6=CC(=O)OC6)CC[C@]5(O)[C@@H]4CC[C@]3(O)C2)[C@H](O)[C@H](O)[C@H]1O | Active | > 90 | 
C[C@@H]1O[C@@H](O[C@H]2CC[C@]3(/C=N/NC(=O)CCCCCNC(=O)CCCC[C@@H]4SC[C@@H]5NC(=O)N[C@@H]54)[C@H]4C[C@@H](O)[C@]5(C)[C@@H](C6=CC(=O)OC6)CC[C@]5(O)[C@@H]4CC[C@]3(O)C2)[C@H](O)[C@H](O)[C@H]1O | Active | > 90 | Active
NNC(=O)COCCOCCNC(=O)CCCC[C@@H]1SC[C@@H]2NC(=O)N[C@@H]21 |  | > 90 | 
C[C@H]1O[C@@H](O[C@H]2CC[C@]3(/C=N/NC(=O)CCCC[C@@H]4SC[C@@H]5NC(=O)N[C@@H]54)[C@H]4C[C@@H](O)[C@]5(C)[C@@H](C6=CC(=O)OC6)CC[C@]5(O)[C@@H]4CC[C@]3(O)C2)[C@H](O)[C@H](O)[C@H]1O |  | > 90 | 
C[C@@H]1O[C@@H](O[C@H]2CC[C@]3(/C=N/NC(=O)COCCNC(=O)CCCC[C@@H]4SC[C@@H]5NC(=O)N[C@@H]54)[C@H]4C[C@@H](O)[C@]5(C)[C@@H](C6=CC(=O)OC6)CC[C@]5(O)[C@@H]4CC[C@]3(O)C2)[C@H](O)[C@H](O)[C@H]1O |  | > 90 | 
C[C@H]1O[C@@H](O[C@H]2CC[C@]3(/C=N/NC(=O)CCCCCCCNC(=O)CCCC[C@@H]4SC[C@@H]5NC(=O)N[C@@H]54)[C@H]4C[C@@H](O)[C@]5(C)[C@@H](C6=CC(=O)OC6)CC[C@]5(O)[C@@H]4CC[C@]3(O)C2)[C@H](O)[C@H](O)[C@H]1O | Active | > 90 | Active
